# Screening data as filed in PubChem.
# OX1R antag-1: antagonists of human orexin 1 receptor (OX1R). actives 1.8% (n = 330,000). O43613. OX1R-expressing cells, FRET antagonist read-out. inhibition, % at 6.6 µM; in the data active = inhibition mostly above about 38%, no sharp cut-off; inactive = mostly below about 40%;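 also: 0% = agonist challenge alone and 100% = reference antagonist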
# OXTR agonist: activates the human oxytocin receptor | AID 2435 | actives 0.32% (n = 320,000) | CHO-OTR cells, Fluo-8 calcium fluorescence; normalized: DMSO 0%, oxytocin 100% | activation, % at 3 µM;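 active = activation above the mean of all tested compounds plus 3 SD, cutoff set per screening run, cut at about 20% in these data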;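 also: peak over basal fluorescence ratio from a 100 s FLIPR kinetic read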
# Target sequence (P30559 whole entry, looked up): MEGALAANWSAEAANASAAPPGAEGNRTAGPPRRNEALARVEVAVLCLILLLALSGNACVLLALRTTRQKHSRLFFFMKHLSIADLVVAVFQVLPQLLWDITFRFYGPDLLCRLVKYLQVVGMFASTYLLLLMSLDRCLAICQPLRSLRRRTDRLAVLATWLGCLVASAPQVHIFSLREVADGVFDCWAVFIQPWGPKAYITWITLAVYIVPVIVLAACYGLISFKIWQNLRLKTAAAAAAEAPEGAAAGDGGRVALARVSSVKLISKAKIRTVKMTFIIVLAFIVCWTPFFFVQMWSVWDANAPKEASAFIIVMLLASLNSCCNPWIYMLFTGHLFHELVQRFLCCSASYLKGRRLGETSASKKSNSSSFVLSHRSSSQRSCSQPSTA
# V1aR counter: counter-screen for oxytocin receptor agonists: human V1a receptor agonists | CHO-V1R cells, Fluo-8 calcium fluorescence, agonist mode; 0% DMSO, 100% 3 nM vasopressin | activation, % at 3 µM | actives 0.25% (n = 320,000);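 active = activation above the mean activation of all tested compounds plus 3 SD, per screening run, cut at about 20% in these data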;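 also: signal is peak over basal fluorescence ratio across a 100 second FLIPR read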
# OXTR potentiator: potentiates the human oxytocin receptor response; P30559; CHO-OTR cells, Fluo-8 calcium fluorescence, potentiator mode; 0% = oxytocin EC15, 100% = EC100; activation, % at 3 µM; actives 0.061% (n = 320,000); AID 2445;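 active = activation above that plate's cutoff, the mean activation of tested compounds plus 3 SD, cut at about 6.6% in these data, passing the limit was not always enough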;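 also: 100% uses oxytocin at 75 nM as the full agonist control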
#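 Assay system: CHO-OTR cells, human receptor / Also added: oxytocin at about EC15, sub-maximal agonist stimulus / Dosing: single dose, 3.0 µM nominal final compound concentration / Incubation: 6 min pre-incubation, 100 s read / Technique: Fluo-8 calcium dye fluorescence / Read-out: % activation vs EC15 and EC100 oxytocin / Benchmarks: EC15 oxytocin low, 75 nM oxytocin high / Replicates: singlicate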
# CHO parental Ca: counter-screen for OX1R antagonists: effect in parental CHO cells; parental CHO-K1, ATP-induced calcium, Fluo-8 fluorescence; inhibition, % at 5.6 µM; actives 0.63% (n = 330,000);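 active = inhibition above that plate's mean sample inhibition plus 3 SD, cut at about 26% in these data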;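 also: 0% = ATP-challenged DMSO wells and 100% = DMSO wells without ATP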
#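 material = parental CHO cells | also added = ATP as calcium-mobilizing challenge | dosing = single point at 5.6 µM | detection = intracellular calcium via Fluo-8 no-wash fluorescent dye | read-out = % inhibition | benchmarks = low control ATP plus DMSO, high control DMSO only | repeats = one well per compound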
# OX1R antag-2: antagonists of human orexin 1 receptor; CHO/OX1R cells, Fluo-8 calcium fluorescence, orexin A; inhibition, % at 5 µM; actives 0.43% (n = 330,000); AID 434989;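 active = inhibition above its plate's threshold, mean inhibition of all tested compounds on the plate plus 3 SD, cut at about 37% in these data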;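 also: 0% = orexin A challenge wells and 100% = SB-334867-A antagonist wells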
# An asterisk follows results filed as active. Sampled rows, rich in hits. Any-hit rate of the full collection: about 2.6%.
SMILES,OX1R antag-1,OXTR agonist,V1aR counter,OXTR potentiator,CHO parental Ca,OX1R antag-2
Cc1cccc(NC(=O)c2ccc([N+](=O)[O-])o2)c1C,76*,-1,0,-3,-1,-14
Cc1cc(C)nc(NN2C(=O)/C(=C/c3ccccc3)SC2=S)n1,20,-1,0,2,-6,-20
CN1/C(=C\C(=O)COC(=O)c2ccc(O)cc2)C(C)(C)c2ccccc21,29,5,6,-30,54*,47*
CCOc1ccc([C@@H]2CC=C(C(=O)O)CN2S(=O)(=O)c2ccc(C)cc2)cc1,9,0,-1,-13,-11,-8
N#CC(C#N)=NNc1ccc(S(=O)(=O)N2CCCCC2)cc1,57*,8,10,-7,-15,1
CC(=O)OCCNC(=O)c1cc2ccccc2oc1=O,70*,0,0,-6,11,2
O=[N+]([O-])c1cc(Br)c2nsnc2c1N1CCOCC1,29*,-2,-2,-15,-9,-15
CN(C)c1ccc(NC(=O)/C=C/c2c(Cl)cccc2Cl)cc1,72*,-2,-1,-5,-4,9
Cc1ccc2c(c1)-c1c(cnn1CC(=O)N1CCCN(Cc3ccccc3F)C1)CO2,43*,1,0,-8,-5,-6
CCC(=Cc1ccc(CC)cn1)CC,-1,0,0,3,-7,-21
CCCNC(=O)/C(C#N)=C1\N=C(NC(=O)c2ccco2)c2ccccc21,47*,0,2,-10,-2,-6
C=CC[C@@H](CC(=O)N(CCO)Cc1ccccc1)C(=O)NC[C@H](OC(=O)[C@@H](CC=C)Cc1ccc(F)cc1)c1ccccc1,34,3,4,-9,-13,40
COc1ccc(C2=NOC(Cn3nc(C(=O)NCC4CC4)cc3-c3ccccc3)C2)cc1 (centres undefined),21,1,0,-12,-14,-30
O=C(Nc1ccc2nc(-c3cccs3)c(-c3cccs3)nc2c1)NC1CC1,58*,9,4,-8,4,-7
O=C(Cc1ccc(Cl)cc1)Nc1cc(S(=O)(=O)N2CCOCC2)ccc1N1CCCC1,17,-2,0,-15,-26,-30
CC(NC(=O)CNC(=O)c1cccc(Cl)c1)c1ccccc1 (centres undefined),8,-1,1,-3,-20,-10
Cc1ccc(C(=O)NNC(=S)NC(=O)c2ccco2)cc1,11,45*,64*,-15,66*,64*
CCC1Sc2ccc(S(=O)(=O)CCC(=O)Nc3ccc(C(=O)OC)cc3)cc2NC1=O (centres undefined),-4,0,2,10,100*,-22
Oc1c(Cl)cc(Cl)cc1CNc1nc2ccccc2[nH]1,16,8,7,-24,27,22
CC(SCc1ccccc1)C(=O)N/N=C/c1ccc(OCC(=O)NCc2ccco2)cc1 (centres undefined),56*,0,10,-2,-2,24
Cc1[nH]c2ccccc2c1C(=O)C(C)OC(=O)c1ccccc1NCCO (centres undefined),27,8,5,-14,-9,-5
COc1ccc(/C=N/Nc2ncnc(Cl)c2N)cc1OC,56*,7,1,-3,-3,-4
O=c1c2cc([N+](=O)[O-])ccc2nc2n1CCCC2,69*,0,2,-17,7,-16
CC(NC(=O)Nc1nnc(C(F)(F)F)s1)(C(F)(F)F)C(F)(F)F,59*,14,9,-11,60*,51*
CCn1c2ccc(OC)cc2c2nc3ccccc3nc21,57,-2,0,-8,-16,-14
SMILES,OX1R antag-1,OXTR agonist,V1aR counter,OXTR potentiator,CHO parental Ca,OX1R antag-2
CC(=O)c1sc(Nc2cccc3ccccc23)nc1C,14,-3,-2,-3,-10,-28
CCOCCCNC(=O)CCC(=O)NNc1nc2ccccc2c2nc(-c3ccccc3)nn12,53*,1,-1,-7,-16,26
Cc1ccc(C(=O)Nc2cccc(C(=O)N3CCOCC3)c2)cc1Cl,31,-1,1,-3,-6,-8
O=C(CCN1C(=O)S/C(=C\c2ccccc2)C1=O)N1CCOCC1,56*,8,8,-8,-8,-8
O=C(NN=C1CCCC1)c1cc(Cl)cc(Cl)c1O,7,16,14,-24,12,10
CN(CC(=O)N1CCc2ccccc21)S(=O)(=O)c1cccc2cccnc12,60*,-1,1,-5,-1,-4
CCCOC(=O)/C(=C\c1ccc([N+](=O)[O-])o1)NC(=O)c1ccccc1,49,-1,0,-1,-12,-18
CCOC(=O)C1CCN(C(=O)COc2cc(C)c(Br)cc2C)CC1,54,11,11,-24,54*,50*
COc1cc(-c2nc3cnccn3c2Nc2ccc(C)cc2)ccc1O,7,2,1,-10,-8,-13
COc1ccc(Cl)cc1NC(=O)CN(c1ccccc1)S(=O)(=O)N(C)C,53*,-2,-1,-15,-24,-12
O=C(COC(=O)[C@H](Cc1c[nH]c2ccccc12)NC(=O)c1ccc(Cl)cc1)Nc1ccc2c(c1)OCO2,6,-1,0,-11,35*,34
CC(NS(=O)(=O)c1ccc2c(c1)C(=O)c1cc(S(=O)(=O)NC(C)C(=O)O)ccc1-2)C(=O)O (centres undefined),60*,1,5,0,1,-5
CCCCn1c(N)c(N(CCOC)C(=O)CSc2nnc(C)n2-c2ccc(OC)cc2)c(=O)[nH]c1=O,7,0,2,-8,-18,-18
CCc1cccc(NC(=O)C2CCCN(S(=O)(=O)c3cccs3)C2)c1 (centres undefined),52*,0,2,-9,-25,6
O=C(Nc1cccc([N+](=O)[O-])c1)ONC1=NCCCCC1,17,2,0,3,0,-4
FC(F)(F)c1cc(NC2CCCCC2)ccn1,3,5,3,-16,0,-8
O=C(O)Cn1cc(/C=c2/sc3nc4ccccc4n3c2=O)c2ccccc21,59*,0,4,-7,-12,19
COc1cccc(C(=O)Nc2cc(C)c3c(=O)oc4ccccc4c3n2)c1,45*,0,1,-1,-18,-28
COc1ccc(CCNC(=O)c2cccs2)cc1OC,10,2,0,5,-1,3
COC(=O)CCNS(=O)(=O)c1ccc2nsnc2c1,63*,1,1,11,-5,-13
